Data taken from publication PMC9463373 (Heliyon, 2022).
Entries after “also recorded” stand apart in the source; their conditions may differ.

Legend:
P-glycoprotein = P-glycoprotein (Homo sapiens, UniProt P08183); experiment: Rhodamine 123 retention by flow cytometry; assay type: cell-based
Procedure, shortened: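 COLO 205 (parental) and multidrug-resistant COLO 320 cells at 2×10^6/mL in serum-free RPMI 1640. Test compound preincubated 10 min at room temperature, then rhodamine 123 (5.2 µM final) added for 20 min at 37 °C. Cells washed twice and resuspended in PBS. FL-1 mean fluorescence read by flow cytometry against an untreated baseline. Tariquidar positive control at 0.2 µM final. FAR = (MDR treated/MDR control)/(parental treated/parental control).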

[1] = tested on: multidrug resistant COLO 320 colonic adenocarcinoma cells overexpressing the ABCB1 transporter; experiment: Checkerboard combination assay with doxorubicin; assay type: cell-based, human; conditions: for Type of interaction / Combination index (CI): with doxorubicin; for Combination index (CI): CI at ED50; for effects with doxorubicin (in words): at certain / particular concentrations
Procedure, shortened: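 Test compounds diluted against doxorubicin in a checkerboard on ABCB1-overexpressing COLO 320 cells (RPMI 1640, 10% heat-inactivated FBS), 6 × 10³ cells/well. Incubated 72 h at 37 °C in 5% CO2. MTT added for 4 h, then SDS in 0.01 M HCl overnight. OD read at 540/630 nm. CI at ED₅₀ by Chou-Talalay median-effect: CI <1 synergism, =1 additive, >1 antagonism.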

[2] = tested on: Staphylococcus aureus ATCC; experiment: Real-time ethidium bromide accumulation assay; assay type: cell-based
Procedure, shortened: (§1)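 Bacteria were grown to OD600 0.6 (E. coli AG100 in LB; S. aureus in TSB), PBS-washed and resuspended in PBS. Test compound at ½ MIC (100 μM if MIC >100) in PBS with 2 μg/mL EB, mixed 1:1 with the suspension. Fluorescence (ex 525/em 615 nm) read each minute for 1 h. Positive controls: CCCP 50 μM (E. coli), reserpine 25 μM (S. aureus). RFI taken from the accumulation curves.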

Escherichia coli AG100 = experiment: Real-time ethidium bromide accumulation assay; assay type: cell-based; conditions: E. coli AG100, ethidium bromide accumulation, minute 60, positive control 50 μM
Procedure, shortened: as §1

[3] = concentration 0.2 μM, positive control, rhodamine 123
[4] = ratio 17.42:1, starting concentration 150 μM
[5] = ratio 34.84:1, starting concentration 150 μM
[6] = ratio 69.68:1, starting concentration 150 μM
[7] = ratio 139.36:1, starting concentration 150 μM
[8] = ratio 278.72:1, starting concentration 150 μM
[9] = ratio 557.44:1, starting concentration 150 μM
[10] = concentration 2 μM, rhodamine 123
[11] = concentration 2 μM, rhodamine 123, COLO 320 vs COLO 205
[12] = concentration 20 μM, rhodamine 123
[13] = concentration 20 μM, rhodamine 123, COLO 320 vs COLO 205
[14] = ratio 23.2:1, starting concentration 200 μM
[15] = ratio 46.4:1, starting concentration 200 μM
[16] = ratio 92.8:1, starting concentration 200 μM
[17] = ratio 185.6:1, starting concentration 200 μM
[18] = ratio 371.2:1, starting concentration 200 μM
[19] = ratio 742.5:1, starting concentration 200 μM
[20] = minute 60, ½ MIC concentration (or 100 μM)
[21] = ratio 18.4:1, starting concentration 80 μM
[22] = ratio 36.8:1, starting concentration 80 μM
[23] = ratio 73.6:1, starting concentration 80 μM
[24] = ratio 147.2:1, starting concentration 80 μM
[25] = ratio 294.4:1, starting concentration 80 μM

P-glycoprotein, sequence (P08183 whole entry): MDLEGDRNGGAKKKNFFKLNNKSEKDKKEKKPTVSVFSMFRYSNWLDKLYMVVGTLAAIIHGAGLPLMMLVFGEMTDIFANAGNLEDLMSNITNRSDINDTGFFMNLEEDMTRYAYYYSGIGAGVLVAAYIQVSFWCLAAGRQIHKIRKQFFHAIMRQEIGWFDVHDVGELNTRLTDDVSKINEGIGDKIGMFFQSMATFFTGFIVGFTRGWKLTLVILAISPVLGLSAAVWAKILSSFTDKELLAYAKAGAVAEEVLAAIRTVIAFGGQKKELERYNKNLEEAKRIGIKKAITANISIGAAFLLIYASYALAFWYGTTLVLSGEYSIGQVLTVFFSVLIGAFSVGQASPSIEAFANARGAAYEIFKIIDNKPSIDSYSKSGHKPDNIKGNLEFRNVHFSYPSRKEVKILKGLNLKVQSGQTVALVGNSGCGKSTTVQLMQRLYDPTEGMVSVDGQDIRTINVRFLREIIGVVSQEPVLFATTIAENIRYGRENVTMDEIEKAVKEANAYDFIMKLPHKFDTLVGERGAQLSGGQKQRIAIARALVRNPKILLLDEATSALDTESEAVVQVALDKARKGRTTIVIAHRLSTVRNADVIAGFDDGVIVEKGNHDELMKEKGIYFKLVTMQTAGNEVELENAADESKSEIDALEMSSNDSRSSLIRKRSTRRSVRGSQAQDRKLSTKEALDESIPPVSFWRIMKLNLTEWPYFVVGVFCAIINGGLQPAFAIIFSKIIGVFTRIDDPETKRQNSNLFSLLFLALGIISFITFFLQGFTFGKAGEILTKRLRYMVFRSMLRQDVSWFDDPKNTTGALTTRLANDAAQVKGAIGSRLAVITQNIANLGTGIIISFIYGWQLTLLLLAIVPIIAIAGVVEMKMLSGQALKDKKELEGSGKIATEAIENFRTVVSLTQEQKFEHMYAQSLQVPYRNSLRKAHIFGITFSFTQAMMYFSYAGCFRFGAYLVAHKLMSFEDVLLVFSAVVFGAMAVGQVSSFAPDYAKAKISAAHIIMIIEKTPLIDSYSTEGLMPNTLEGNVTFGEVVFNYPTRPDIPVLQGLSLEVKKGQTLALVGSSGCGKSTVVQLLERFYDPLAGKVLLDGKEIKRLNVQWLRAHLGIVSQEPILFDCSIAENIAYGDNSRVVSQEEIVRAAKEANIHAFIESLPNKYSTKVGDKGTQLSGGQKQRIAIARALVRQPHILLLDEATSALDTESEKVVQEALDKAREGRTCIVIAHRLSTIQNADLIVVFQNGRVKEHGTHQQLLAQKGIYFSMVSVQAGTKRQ

COc1cc2c(cc1OC)CN(CCc1ccc(NC(=O)c3cc(OC)c(OC)cc3NC(=O)c3cnc4ccccc4c3)cc1)CC2 [Tariquidar, reference compound]
FAR (fluorescence activity ratio) (P-glycoprotein; [3]): 11.44 | FL-1 (mean fluorescence intensity of the cells) (P-glycoprotein; [3]): 88.20

CC(C)=CCOc1c2occc2cc2ccc(=O)oc12 [Compound 1, imperatorin]
Type of interaction [1, 4]: moderate antagonism | Combination index (CI) [1, 4]: 1.29 | Type of interaction [1, 5]: additive effect | Combination index (CI) [1, 5]: 1.06 | Type of interaction [1, 6]: moderate synergism | Combination index (CI) [1, 6]: 0.75 | Type of interaction [1, 7]: moderate antagonism | Combination index (CI) [1, 7]: 1.24 | Type of interaction [1, 8]: additive effect | Combination index (CI) [1, 8]: 0.99 | Type of interaction [1, 9]: additive effect | Combination index (CI) [1, 9]: 0.99 | FL-1 (mean fluorescence intensity of the cells) (P-glycoprotein; [10]): 11.30 | FAR (fluorescence activity ratio) (P-glycoprotein; [11]): 1.47 | FL-1 (mean fluorescence intensity of the cells) (P-glycoprotein; [12]): 9.82 | FAR (fluorescence activity ratio) (P-glycoprotein; [13]): 1.27

COc1cc2ccc(=O)oc2cc1OC [Compound 3, 6,7-dimethoxycoumarin]
effects with doxorubicin (in words) [1]: synergistic effects; also recorded: antagonistic effects | Type of interaction [1, 14]: antagonism | Combination index (CI) [1, 14]: 2.06 | Type of interaction [1, 15]: moderate antagonism | Combination index (CI) [1, 15]: 1.22 | Type of interaction [1, 16]: moderate synergism | Combination index (CI) [1, 16]: 0.81 | Type of interaction [1, 17]: moderate synergism | Combination index (CI) [1, 17]: 0.75 | Type of interaction [1, 18]: synergism | Combination index (CI) [1, 18]: 0.62 | Type of interaction [1, 19]: synergism | Combination index (CI) [1, 19]: 0.60 | relative fluorescence index (RFI) [2, 20]: 1.04 | FL-1 (mean fluorescence intensity of the cells) (P-glycoprotein; [10]): 8.01 | FAR (fluorescence activity ratio) (P-glycoprotein; [11]): 1.04 | FL-1 (mean fluorescence intensity of the cells) (P-glycoprotein; [12]): 15.60 | FAR (fluorescence activity ratio) (P-glycoprotein; [13]): 2.02

COc1c2ccoc2c(OCC=C(C)C)c2oc(=O)ccc12 [Compound 2, phellopterin]
effects with doxorubicin (in words) [1]: antagonistic effects | Type of interaction [1, 4]: Antagonism | Combination index (CI) [1, 4]: 2.31 | Type of interaction [1, 5]: moderate antagonism | Combination index (CI) [1, 5]: 1.40 | Type of interaction [1, 6]: moderate antagonism | Combination index (CI) [1, 6]: 1.33 | Type of interaction [1, 7]: antagonism | Combination index (CI) [1, 7]: 1.54 | Type of interaction [1, 8]: additive effect | Combination index (CI) [1, 8]: 1.05 | Type of interaction [1, 9]: additive effect | Combination index (CI) [1, 9]: 1.03 | relative fluorescence index (RFI) [2, 20]: 5.49 | FL-1 (mean fluorescence intensity of the cells) (P-glycoprotein; [10]): 11.10 | FAR (fluorescence activity ratio) (P-glycoprotein; [11]): 1.44 | FL-1 (mean fluorescence intensity of the cells) (P-glycoprotein; [12]): 20.30 | FAR (fluorescence activity ratio) (P-glycoprotein; [13]): 2.63

COC(=O)[C@H]1[C@H]2C[C@@H]3c4[nH]c5cc(OC)ccc5c4CCN3C[C@H]2C[C@@H](OC(=O)c2cc(OC)c(OC)c(OC)c2)[C@@H]1OC [reserpine, reference compound]
relative fluorescence index (RFI) ([2]; minute 60, positive control 25 μM): 2.77

CC1(C)O[C@H]2CC(=O)OC[C@]23[C@H]2CC[C@@]4(C)[C@H](c5ccoc5)OC(=O)[C@H]5O[C@]54[C@]2(C)C(=O)C[C@@H]13 [Compound 9, limonin]
FL-1 (mean fluorescence intensity of the cells) (P-glycoprotein; [10]): 2.92 | FAR (fluorescence activity ratio) (P-glycoprotein; [11]): 0.38 | FL-1 (mean fluorescence intensity of the cells) (P-glycoprotein; [12]): 10.00 | FAR (fluorescence activity ratio) (P-glycoprotein; [13]): 1.30

CC(C)=CCC/C(C)=C/COc1ccc2ccc(=O)oc2c1 [Compound 5, auraptene]
effects with doxorubicin (in words) [1]: antagonistic effects | Combination index (CI) ([1]; ratio 9.2:1, starting concentration 80 μM): 3.16 | Type of interaction [1, 21]: strong antagonism | Combination index (CI) [1, 21]: 8.37 | Type of interaction [1, 22]: slight antagonism | Combination index (CI) [1, 22]: 1.13 | Type of interaction [1, 23]: antagonism | Combination index (CI) [1, 23]: 1.72 | Type of interaction [1, 24]: antagonism | Combination index (CI) [1, 24]: 2.06 | Type of interaction [1, 25]: strong antagonism | Combination index (CI) [1, 25]: 5.30 | FL-1 (mean fluorescence intensity of the cells) (P-glycoprotein; [10]): 13.60 | FAR (fluorescence activity ratio) (P-glycoprotein; [11]): 1.76 | FL-1 (mean fluorescence intensity of the cells) (P-glycoprotein; [12]): 30.80 | FAR (fluorescence activity ratio) (P-glycoprotein; [13]): 4.00

N#CC(C#N)=NNc1cccc(Cl)c1 [CCCP]
relative fluorescence index (RFI) (Escherichia coli AG100): 1.34
